From paper PMC7611355 (Bioconjugate chemistry, 2020)
Values belong to the compound of their own block, whether it stands above or below them.

How the values were obtained:
[1] = Shelf life at room temperature; type: physicochemical; settings: solid; measured by NMR, MS, and elemental analysis
[2] = cited from earlier work
[3] = In vitro calcium mineral binding: hydroxyapatite
How it was run: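 Hydroxyapatite (1 mg) was suspended in saline (1 mL). For blocking, the suspension was preincubated overnight with unlabelled agent: pamidronate (27.9 mg, 100 µmol), alendronate or sodium fluoride, matched to each tracer. Radiotracer (~700 kBq) was added and shaken for 1 h at room temperature. After centrifuging at 9677 g for 5 min, supernatant and pellet activities were counted.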

[4] = In vitro calcium mineral binding: mean across non-HAp calcium minerals; settings: saline, room temperature, 1 h
How it was run: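 Each calcium salt (carbonate, dibasic phosphate, pyrophosphate, β-tricalcium phosphate, oxalate; 1 mg) was suspended in saline (1 mL). Radiotracer (~700 kBq) was added and shaken for 1 h at room temperature. After centrifuging at 9677 g for 5 min, supernatant and pellet activities were counted separately.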

[5] = Dynamic PET-CT imaging, ROI pharmacokinetics in healthy mice; type: in vivo, BALB/c mice
[6] = Ex vivo biodistribution by gamma counting; type: in vivo, BALB/c mice; settings: 120 min postinjection
How it was run: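 Female BALB/c mice (6-8 weeks, 17-20 g; 5 per tracer) were anaesthetised with isoflurane (2-3% in oxygen) and the radiotracer (100 ± 15 µL, 2.2-16.2 MBq) was injected via a tail-vein cannula. After a 1 h PET scan the mice recovered and were culled at 2 h postinjection. Organs were harvested, weighed and gamma-counted against standards prepared from the injected material, giving %ID/g.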

shelf life at room temperature [1]: at least 4485 days
Compound: NCCC(O)(P(=O)(O)O)P(=O)(O)O [Pamidronate, pamidronate disodium dihydrate]
pKa (amine) [2]: 10.40-13.06

Compound: [18F-].[Na+] [[^18F]NaF]
mean binding to HAp ([3]; saline, room temperature, 1 h, non-blocked): 88.4 ± 4.6% | mean blocked binding to HAp ([3]; salt preincubated with excess unlabeled BP or fluoride): 2.2 ± 0.2% | mean binding across non-HAp minerals [4]: 8.4 ± 4.6% | area under the curve from 3-59 min (AUC3-59) ([5]; heart ROI as proxy for blood): 122.3 ± 5.1 %ID min mL^-1 | knee uptake (ROI image analysis) ([5]; mice, i.v., at 60 min postinjection): 54.5 ± 5.1 %ID mL^-1 | femur uptake [6]: 47.1 ± 8.3 %ID/g
